# The whole screen tested about 330,000 compounds, of which about 1,100 (0.33%) were called active. For the sample, actives were picked, then their nearest neighbours and some compounds at random. Values without a mark were called inactive.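 Rule for the calls: active = versus positive control, 20 µM dose yields 30% or more activation; inactive = the rest.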
# Experiment: activators of adaptive XBP1 UPR arm, primary screen, cell-based, CHO-XBP1 luciferase reporter, luminescence, uHTS (AID 463104);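 note: 100% = tunicamycin at 10 µg/mL and 0% = DMSO only wells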
# Conditions: IRE1-XBP1 UPR activation, at 20 µM, active compounds read high, percent of tunicamycin response, DMSO as zero
# Procedure, shortened: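 Material: CHO cell line with stable XBP1 luciferase reporter; buffer or medium: F12 medium containing 10% fetal bovine serum; compound: single point, 20 µM final compound, 1% DMSO; incubation: 6 h treatment, 37 °C; measured by: glow luminescence from Steady-Glo reagent; evaluation: activation, % of tunicamycin; control set: tunicamycin high, DMSO low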
row,Compound,activation
1,CCN(CC(=O)NCC(=O)Nc1cccc(C)c1C)Cc1ccccc1,-5.66%
2,Cc1ccc(/C=C/C(=O)OCC(=O)Nc2cccnc2Cl)cc1,-1.42%
3,COc1ccc(-c2cc(=O)oc3cc(OCC(=O)N(C)C4CCS(=O)(=O)C4)ccc23)cc1 (stereo not given),-1.57%
4,CC(C)NC(=O)CCCn1c(=S)[nH]c2cc3c(cc2c1=O)OCO3,0.7%
5,Cn1c(SCC(=O)N/N=C/c2ccc(O)c(O)c2)nc2ccccc21,20.8%
6,C=CCn1c(SCc2ccccc2)nc2c1c(=O)[nH]c(=O)n2C,5.46%
7,CCN1C(=NCCc2cccnc2)N[C@@H](c2ccccc2)[C@H](C(=O)OC)[C@H]1C,0.09%
8,CC(=O)OCCN(CCCn1c(-c2ccncc2)nc2ccccc21)c1nc(-c2ccc(C)cc2)cs1,-1.12%
9,Cc1ccc(CSCCNC(=O)CN(c2ccc(F)cc2)S(C)(=O)=O)cc1,-2.57%
10,COc1ccc(OC)c(S(=O)(=O)N2CCCC(C(=O)N3CCC(C(N)=O)CC3)C2)c1 (stereo not given),0.16%
11,COc1ccc(C(C)(C)C)cc1NC(=O)CCN1C(=O)C2CCCCC2C1=O (stereo not given),0.21%
12,COc1ccc(NC(=O)c2nc(-n3nc(C)cc3C)ccc2Cl)cc1Cl,-2.77%
13,CCc1nc(C)cn1S(=O)(=O)c1cc([N+](=O)[O-])ccc1Cl,45.1% (active)
14,CSc1ccccc1NC(=O)C(C)N1C(=O)c2ccccc2S1(=O)=O (stereo not given),0.16%
15,Nc1nc(NCC2CCCO2)nc(Nc2ccccc2F)c1[N+](=O)[O-] (stereo not given),1.61%
16,Cc1cccc(OCCCC(=O)Nc2ccc(S(=O)(=O)N3CCCC3)cc2)c1,-0.19%
17,C=CC[C@@H](CC(=O)N[C@@H](CO)Cc1ccccc1)C(=O)NCCOC(=O)[C@@H](CC=C)CC(=O)OC(C)(C)C,-2.2%
18,CNc1nc(Nc2ccc(C)c(Cl)c2)nc(N)c1[N+](=O)[O-],10.8%
19,CCCCCCCCCCOC(=O)Cn1c(COc2cccc(OC)c2)[n+](C)c2ccccc21,20.9%
20,COc1ccc(C(=O)N2CCN(c3ncccn3)CC2)cc1S(=O)(=O)N1CCOCC1,1.37%
21,COc1ccc(C2=NN(C(=O)c3ccccc3C(=O)O)C(c3ccccc3O)C2)cc1 (stereo not given),-1.79%
22,Clc1ccc(CSc2nnc([C@@H]3CCCN3)o2)cc1,0.7%
23,CCCc1nc2ccccc2c(=O)n1NC(=O)c1c(O)c2ccccc2[nH]c1=O,-2.34%
24,O=c1c2ccccc2nc2n1C(CSCc1cccc(C(F)(F)F)c1)CS2 (stereo not given),-4.03%
25,N#Cc1c(N)nc2c3c(sc(=N)c2c1N)NC(=O)CC3c1ccccc1Cl (stereo not given),31.5% (active)
26,CCc1nn(-c2cc(Oc3cccc4ccccc34)nc(-c3ccccc3)n2)c(N)c1C#N,79.6% (active)
27,Cc1cc(C)c(C#N)c(SCC(=O)Nc2ccccc2)n1,-0.84%
28,CCOC(=O)c1c(NC(=O)CNC2CCCc3ccccc32)sc(C(N)=O)c1C (stereo not given),39.6% (active)

row,Compound,activation
1,COc1ccccc1N=C(C)C1=C(O)COC1=O,0.65%
2,OC(CNCC1CCCO1)Cn1c2ccc(Br)cc2c2cc(Br)ccc21 (stereo not given),69.6% (active)
3,COc1ccc(CNC(=O)/C(C#N)=C/c2cccc(OC)c2OC)cc1,36.8% (active)
4,c1ccc(-n2nnnc2NC2CCCCCC2)cc1,-3.04%
5,CCSc1nnc(-c2cc3c(s2)-c2ccccc2CC3)o1,3.74%
6,Cc1ccc(N2C(=O)CC(N3CCSCC3)C2=O)c(C)c1 (stereo not given),2.27%
7,COc1cc(C(=O)NC2CCN(C)CC2)ccc1Nc1ncc2c(n1)N(C1CCC(O)CC1)CCC(=O)N2C (stereo not given),-2.3%
8,Cc1ccc(S(=O)(=O)c2nnn3c2nc(N2CCN(c4ccccn4)CC2)c2ccccc23)cc1,-2.5%
9,CCOc1ccccc1C1CC(c2cccc(NS(C)(=O)=O)c2)=NN1C(=O)c1ccccc1 (stereo not given),-3.45%
10,NC(=O)Nc1ccc(C(=O)OCC(=O)NC2CCCc3ccccc32)cc1 (stereo not given),-2.79%
11,COc1cc(NC(=O)CSc2nnc3ccc(-c4ccncc4)nn23)cc(OC)c1,4.51%
12,Cc1ccc(-c2ccc(/C=C(\C#N)C(N)=S)o2)c([N+](=O)[O-])c1,-0.81%
13,CCCCC(O)(CCCC)C(=O)NN(C(=O)CCl)c1ccccc1,-0.49%
14,COc1cccc(Cn2cc(/C=N/NC(=O)c3cc(O)cc(O)c3)c3ccccc32)c1,-0.87%
15,O=C1CSC2=NCN(c3ccccc3)CN12,1.38%
16,CN1C(=O)/C(=C/c2ccc(C(=O)NC3CCCC3)cc2)Oc2ccccc21,33.7% (active)
17,COc1ccc(C2CC(=O)Nc3sc(=N)c4c(N)c(C#N)c(N)nc4c32)cc1OC (stereo not given),2.45%
18,COc1ccccc1CNC(=O)c1ccc(Cl)c(S(=O)(=O)N2CCCC2)c1,-2.56%
19,C=CCNC(=O)c1ccccc1NC(=O)c1ccc(Cl)c(S(=O)(=O)Nc2cccc(C)c2C)c1,0.62%
20,O=C(/C=C/c1ccccc1)c1ccccc1O,78.8% (active)
21,Oc1cccc2ccc(/C=C/c3ccc(Br)s3)nc12,54.5% (active)
22,N#CCC(=O)N/N=C/c1cn(Cc2ccc3ccccc3c2)c2ccccc12,77.3% (active)
23,C=CC[C@@H](CC(=O)N[C@@H](CO)Cc1ccccc1)C(=O)N[C@H](COC(=O)[C@H](CC=C)CC(=O)OC(C)(C)C)Cc1ccccc1,32.4% (active)
24,CCCc1ccc(OCc2ccc(C(=O)N/N=C/c3cccc([N+](=O)[O-])c3)o2)c(OC)c1,35.5% (active)
25,Nc1nc(Nc2ccccc2F)nc(NC2CCCCC2)c1[N+](=O)[O-],11.1%
26,Cn1c2ccccc2c2c(C(=O)N3CCN(c4ccc(F)cc4)CC3)cn(C3CCCC3)c(=O)c21,6.07%
27,COc1ccc(C(=O)COC(=O)CNC(=O)c2cccs2)cc1Br,0.35%

# Source: PubChem BioAssay AID463104 (Sanford-Burnham Center for Chemical Genomics, 2010)
